What is called IC50 is the midpoint of a concentration-inhibition curve.

For the first assay, the system named is MDA-MB-231. Nature of the assay: Antiproliferative activity against human MDA-MB-231 cells incubated for 72 hrs by MTT assay. The conditions noted are these: MDA-MB-231, 72 h. The assay is classed as functional, cell-based. A digest of the protocol:
(§1)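 MDA-MB-231 cells grown in DMEM with 10% FBS under 5% CO2 were seeded at 5×10^4 cells/ml. After 24 h, a concentration series was added for 24, 48 or 72 h and viability was read by MTT. IC50 is mean ± SD of triplicates.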
In general terms: Formazan colour is commonly taken as a measure of viable cells.
`C#Cc1cccc(Nc2ncnc3cc(OCCOC)c(OCCOC)cc23)c1` [ERLOTINIB] came in with an IC50 of 30.1 µM.

The test system of a further assay is MDA-MB-231. Nature of the assay: Antiproliferative activity against human MDA-MB-231 cells incubated for 48 hrs by MTT assay. Format: functional, cell-based. The conditions noted are these: MDA-MB-231, 48 h. A digest of the protocol: as §1
As for `C#Cc1cccc(Nc2ncnc3cc(OCCOC)c(OCCOC)cc23)c1` [ERLOTINIB], the midpoint of inhibition, the IC50, lay at 33.5 µM.

In a further assay the test system is MDA-MB-231. Put plainly: Antiproliferative activity against human MDA-MB-231 cells incubated for 24 hrs by MTT assay. Format: functional, cell-based. The note with it: MDA-MB-231, 24 h. In outline:
as §1
With `O=C(c1ccc(Cl)cc1Cl)N1CCN(c2nccc(NCc3ccccc3)n2)CC1`, the 50% inhibitory concentration (IC50) came to 9.79 µM.
With `O=C(c1cccc(O)c1)N1CCN(c2nccc(Oc3cc(Cl)cc(Cl)c3)n2)CC1`, inhibition was half-maximal at 18.4 µM (IC50).
For the molecule `Cc1ccc(NC(=O)N2CCN(c3nccc(Oc4cc(Cl)cc(Cl)c4)n3)CC2)cc1`, the midpoint of inhibition, the IC50, lay at 11.6 µM.
`COc1cccc(Nc2cc(N3CCN(C(=O)c4ccc(Cl)cc4Cl)CC3)ncn2)c1` yielded an IC50 of 7.23 µM.
Turning to `O=C(c1ccc2c(c1)OCO2)N1CCN(c2nccc(Oc3cc(Cl)cc(Cl)c3)n2)CC1`, the IC50 was more than 50 µM.
Still for that read-out and setting: the result for `O=C1CC[C@@H](C(=O)N2CCN(c3nccc(Oc4cc(Cl)cc(Cl)c4)n3)CC2)N1` reads more than 50 µM; that for `CN1CCN(CC(=O)N2CCN(c3nccc(Oc4cc(Cl)cc(Cl)c4)n3)CC2)CC1`, 24.7 µM; that for `O=C(Nc1ccccc1Cl)N1CCN(c2nccc(Oc3cc(Cl)cc(Cl)c3)n2)CC1`, 11 µM.
In turn, `O=C(Nc1ccccc1Cl)N1CCN(c2nccc(NCc3ccccc3)n2)CC1` registered a half-maximal inhibitory concentration (IC50) of 1.59 µM.
`O=C(Nc1ccc(C(F)(F)F)cc1)N1CCN(c2nccc(Oc3cc(Cl)cc(Cl)c3)n2)CC1` came in with a 50% inhibitory concentration (IC50) of 1.54 µM.
Still for that read-out and setting: the result for `COc1cccc(Nc2cc(N3CCN(C(=O)Nc4ccccc4Cl)CC3)ncn2)c1` reads 2.8 µM.
The molecule `COc1ccc(S(=O)(=O)N2CCN(c3nccc(Oc4cc(Cl)cc(Cl)c4)n3)CC2)cc1` showed an IC50 of 46.8 µM.
As to `N#Cc1ccc(S(=O)(=O)N2CCN(c3nccc(Oc4cc(Cl)cc(Cl)c4)n3)CC2)cc1`, 24.8 µM corresponded to half-maximal inhibition (IC50). This IC50 lies about 1.9-fold lower than the previous one.
Regarding `O=C(c1cc(Cl)ccn1)N1CCN(c2nccc(Oc3cc(Cl)cc(Cl)c3)n2)CC1`, the midpoint of inhibition, the IC50, lay at 16.7 µM.
Molecule `O=C(CN1CCOCC1)N1CCN(c2nccc(Oc3cc(Cl)cc(Cl)c3)n2)CC1` came in with an IC50 of 37.6 µM.
In turn, `CC(=O)Nc1ccc(C(=O)N2CCN(c3nccc(Oc4cc(Cl)cc(Cl)c4)n3)CC2)cc1` gave an IC50 of more than 50 µM.
For the molecule `O=C(c1ccc2ncccc2c1)N1CCN(c2nccc(Oc3cc(Cl)cc(Cl)c3)n2)CC1`, the half-inhibitory concentration (IC50) was more than 50 µM.
In turn, `O=C(c1ccc(Cl)cc1Cl)N1CCN(c2nccc(Oc3cc(Cl)cc(Cl)c3)n2)CC1` returned an IC50 of 11.8 µM.
The same measure, in the same setting: under `O=S(=O)(c1cccnc1)N1CCN(c2nccc(Oc3cc(Cl)cc(Cl)c3)n2)CC1` stands 24.8 µM; under `O=C(c1ccc(C(F)(F)F)cc1)N1CCN(c2nccc(Oc3cc(Cl)cc(Cl)c3)n2)CC1`, 12.5 µM.
Take `O=S(=O)(c1ccccc1)N1CCN(c2nccc(Oc3cc(Cl)cc(Cl)c3)n2)CC1`: the IC50 is more than 50 µM.
`CC(C)(C(=O)N1CCN(c2nccc(Oc3cc(Cl)cc(Cl)c3)n2)CC1)c1cc(C(F)(F)F)cc(C(F)(F)F)c1` yielded a concentration for half-maximal inhibition (IC50) of more than 50 µM.
For the molecule `O=C(Nc1ccc(C(F)(F)F)cc1)N1CCN(c2nccc(NCc3ccccc3)n2)CC1`, it took 2.45 µM to reach half-maximal inhibition (IC50).
For the molecule `O=C(c1ccccc1F)N1CCN(c2nccc(Oc3cc(Cl)cc(Cl)c3)n2)CC1`, the half-inhibitory concentration (IC50) was more than 50 µM.
Regarding `COc1cccc(Nc2ccnc(N3CCN(C(=O)Nc4ccc(C(F)(F)F)cc4)CC3)n2)c1`, the half-maximal inhibitory concentration (IC50) was found to be 1.24 µM.
For `O=C(c1ccc[nH]1)N1CCN(c2nccc(Oc3cc(Cl)cc(Cl)c3)n2)CC1`, the midpoint of inhibition, the IC50, lay at 35.2 µM. This IC50 is about 28-fold higher than that of the molecule before.
For the molecule `COc1ccccc1S(=O)(=O)N1CCN(c2nccc(Oc3cc(Cl)cc(Cl)c3)n2)CC1`, inhibition was half-maximal at 16.8 µM (IC50).
Molecule `O=C([C@H]1Cc2ccccc2N1)N1CCN(c2nccc(Oc3cc(Cl)cc(Cl)c3)n2)CC1` had an IC50 of more than 50 µM.
`Cc1cnc(C(=O)N2CCN(c3nccc(Oc4cc(Cl)cc(Cl)c4)n3)CC2)cn1` returned a half-maximal inhibitory concentration (IC50) of 34.8 µM. In other words, the double-digit micromolar range.
The same measure, in the same setting: the result for `COc1cccc(Nc2ccnc(N3CCN(C(=O)c4ccc(Cl)cc4Cl)CC3)n2)c1` reads 11.3 µM; that for `O=C(c1cccc(C(F)(F)F)c1)N1CCN(c2nccc(Oc3cc(Cl)cc(Cl)c3)n2)CC1`, 17.9 µM.
`COc1ccc(NC(=O)N2CCN(c3nccc(Oc4cc(Cl)cc(Cl)c4)n3)CC2)cc1` displayed a half-maximal inhibitory concentration (IC50) of 16.4 µM.
On to `Cc1cccc(C(=O)N2CCN(c3nccc(Oc4cc(Cl)cc(Cl)c4)n3)CC2)c1`, for which the IC50 was more than 50 µM.
Consider `O=C(c1cccc(Cl)c1)N1CCN(c2nccc(Oc3cc(Cl)cc(Cl)c3)n2)CC1`, for which it took 37.8 µM to reach half-maximal inhibition (IC50). In other words, the double-digit micromolar range.
`COc1cccc(Nc2ccnc(N3CCN(C(=O)Nc4ccccc4Cl)CC3)n2)c1` returned a half-inhibitory concentration (IC50) of 5.26 µM.
Take `O=C(Nc1cc(C(F)(F)F)cc(C(F)(F)F)c1)N1CCN(c2nccc(Oc3cc(Cl)cc(Cl)c3)n2)CC1`: the IC50 stood at 6.74 µM.
Turning to `O=S(=O)(c1ccc(F)cc1)N1CCN(c2nccc(Oc3cc(Cl)cc(Cl)c3)n2)CC1`, the IC50 is more than 50 µM.
For `O=C(Nc1cccc(Cl)c1)N1CCN(c2nccc(Oc3cc(Cl)cc(Cl)c3)n2)CC1`, the IC50 is 7.9 µM.
The same measure, in the same setting: the result for `O=C(Nc1ccc2ccccc2c1)N1CCN(c2nccc(Oc3cc(Cl)cc(Cl)c3)n2)CC1` reads 46.8 µM; that for `CC(C)(C)c1ccc(S(=O)(=O)N2CCN(c3nccc(Oc4cc(Cl)cc(Cl)c4)n3)CC2)cc1`, more than 50 µM.
`C#Cc1cccc(Nc2ncnc3cc(OCCOC)c(OCCOC)cc23)c1` [ERLOTINIB] displayed a concentration for half-maximal inhibition (IC50) of 55.5 µM.

These data come from ChEMBL document CHEMBL4130442, “Design, synthesis and structure-activity relationship studies of a focused library of pyrimidine moiety with anti-proliferative and anti-metastasis activities in triple negative breast cancer” (Eur J Med Chem, 2017).
